B1: tRNA (parent)
chain: GUUCCGUUGGCGUAAUGGUAACGCGUCUCCCUCCUAAGGAGAAGACUGCGGGUUCGAGUCCCGUACGGAACG

This sample holds only a part of the variants without activity.

Variants of B1 are the subject of the series. Briefly: yeast fitness relative to wild type (ratio to wild type); higher = fitter; tRNA-Arg(CCU), competitive growth, 37 C, YPD. In short, it runs like this:
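Variants of the tRNA-Arg(CCU) gene, chemically synthesised with a 3% per-site mutation rate at 69 sites, were placed at the native genomic locus in Saccharomyces cerevisiae. The pooled strains were competed in YPD at 37°C for 24 hours in six parallel replicates. Gene amplicons from the start population and from each end population were read by 100-nucleotide paired-end sequencing. Darwinian fitness relative to wild type came from changes in genotype frequencies; genotypes needed ≥ 100 starting reads, and estimates < 0.5 were set to 0.5.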
As for GUUUCGUUGGCGUAAUGGUAACGCGUCUCCGUCCUAAGGGGAAGCCUGCGGGAUCGAGUCCCGUACGGAUCG, the yeast fitness is at most 0.5.
Under GUUGCGUUGGCGUAAUCGUAACGCGUCUCCCUGCUAAGGAGAAGACAGCGGGUUCGAGUCCCGUACGGAACG stands 0.689; under GUUCCGUUGGCGUAAUGGUAACGCGUCUCCCUCCUAAGGAGAAACCUGUGGGUUCGAGUCGCGUACGGAACG, at most 0.5; under GUUCCGUUGGCGUAAUGGUAACGCGUCUCUCACCUUUGGAGAAGACUGCGGGUUCGAGUCCCGUACGGAACG, at most 0.5.
Under GUUCCGUUGGCGUAAUGGUAACGCGUCUCCCUCCUGAGGAGAAGACUGCGGGUUCAAGUCCCGUACGGAGCG stands 0.595; under GUUCCGUUGGUGUAAUGGUAACGCGUCUCCUUCCUAAGGAGAAGACUGCGGGUUCGAGUACCGAACGGAACG, at most 0.5; under GUACCGUUGGCCCAAUGGUAACGCGUCUCCCUCCUAAGGAGAAGACUGUGGGUUCCAGUCCCGUACGGAACG, at most 0.5.
For GUUCCGUUGGCGUAAUGGUACCGCGUCUCCCUCCUAAGGAGAAGACUGCGGGUUCGACUCCCGUAUGGAACG, the yeast fitness is at most 0.5.
To GUUUCGUUGGCGUAAUGGUAAUGCGUCUCCCUCCUAAGGAGAAGGCUGCGGGUUCGAGUCCCGUAGGGAACG belongs at most 0.5; to GUUCCGUUGGCGUAAUGGGAACGCGUCUCCCUCCUAAGGAGCCGACUGCGGGUUCGAGUCCCGUACGGAACG, 0.951.
Under GUUCAGUUGGGGUAAUGGUAACGCGUCUCCCUCCUAAGGACAAGACUGCGGGUUCGGGUCCCGUACGGAACG stands 0.554.
Consider GUUCCGUUGGCGUAAAGGUAACGCGUCUCCCUCCUAAAGAGAAGACUGCGGGUUCGAGUCCAGUACGGUACG, for which the yeast fitness is at most 0.5.
To GUACCGUUGGCGUAUUGGUAACCCGUUUCCCUCCUAAGGAGAAGACUGCGGAUUCGAGUCCCGUAUGGAACG belongs at most 0.5; to GUUCGGUUCGCGUAAUGGUAACGCGUCUCCCUCCUAAGGAGGAGACUGCGGGUUCGAGUCCCGUACGGAACG, at most 0.5; to GUUCCGUUGGCGUAACGGUAACGUGUCUACCACCUAAGGAGAAGAGUGCGGGUUCGCGUCCCGUACGGAACG, 0.522.
To GUUCCGUUGGCGUAAUGGUAUCGCGUCUCCCUCCUGAGGAGAAGACUGCGGGUUAGAGUCCCGUACCGAACG belongs at most 0.5; to GUUCCGUUGGCGUAAUGGUAACGCGUCUCCCUCCUAAGCAGAAGACUGCGGGUUCGAGUCCCGUACGUAACG, 0.762.
To GUUCCGUUGGCGUAAUGGUGACGCGUCUCCCUCCUAAGGAGAAGACUGCGGGUUCGAGUACCGUACGGAACG belongs 0.751.
As for GUUCCGUUGGCGCAAUGGUAACCCGUCUCCCUCCUCAGAAGAGGACUGCGGGUUCGAGUCCCGUACGGAACG, the yeast fitness is at most 0.5.
With GUUCCGUUGGCGUAAUGGUAAAGAGCCUCCCUCCUAAGGAGAAGACUGCGGGUUCGAGUGUCGUACGGAACG, the yeast fitness was at most 0.5.
To GUUCCGUCGGCGUAAUGGUAACGCGUCUCGCUCCUAAGGAGAAGACUGAGGGUUCGAGUCCCGUACGAAACG belongs at most 0.5.
Under GUUCUGUUGGCGUAAUGGUAAGGCGUCUACCUCCUAAGGAGAAGUCUGCGGGUUCGAGUCCCGUACGGACCG stands at most 0.5.
For the variant GUUCCGUUGGCGUAAUGGUAGCGCGUCUCCCUCCUAAGGAAAAGACUGCGGGUUCGAGUCCCGUACGGAACG, the yeast fitness was determined as 0.995.
In the case of GUUCCGUUGACGUAAUGGUAACGCGUCUCCUUCCUAACGAGAAGACUGCGGGUUCGAGUCCCGUACAGAACG, the yeast fitness is at most 0.5.
Under GUUCCGUUGGCGUAAUGGUAACGCGUCUCCCUCCUAAGGAGAAGAGUGCGGGUUGGAGUCCCGUACGGGACG stands at most 0.5; under GUUCCGUUGGCGUAAUGGUAACGCGUCUCCUUCCUAACGAGAAGACUGCGCGUUUGAGUCCCGUACGGAACG, at most 0.5; under GUUCCGUUGGCGUGAUGGUAACGCGUCUCCCUCCUAAGGAGAAGACUGCGGGUUCGAGUCCCGUAAGGAACG, 0.656.
Consider GUUCCGUUGGCGUAAUGGUAGCGCGUCUCCCUCCUGAGGAGAAGACUGCGGGUUCGAGUUCCGUACGGAACG, for which the yeast fitness worked out at 0.531.
As for GUUCCGUUGGCGUAAUGGUAACGUGUCUCCCUCCUAAGGAGAAGCCUGCGGGUUCGAGUCCCGUACAGAUCG, the yeast fitness was at most 0.5.
To GUUCUGUUGGCGUAAUGGCAACGCGUCUCCCUCCUAAGGAGAAGACUGCGGAUUCGAGUCCCGUACGGAACG belongs 0.625; to GUUCCGUUGGCGUAAUGGUUACGCGUCUCCCUCCUAAGGUGAAGACUGCGGGUUCGAGUCCCGUACGGUACG, 0.73.
As to GGUCCGUUGGCGUAAUGGUAACGAGUCUCCCUCCUAAGGAGAAGAAUGCGGGUUCGAGUCCCGUACGGACCG, the yeast fitness came to 1.01.
To GUUCCAUUGGCGUAAUGGUAACGCGUCUCCCUCCUAAGGAGAACACUGCCGGUUCGGGUCCCGUACGGAACG belongs at most 0.5; to GUUUCGUUGGCGUAAUGGUAACGCGUCUCCCUCCUAAGGAGAAGACUGCGGGUUCGAGUCCCGUAAGCAACG, 0.546; to GUUCGGUUGGCGUAAUGGUCACGCGUCUCCCUCCUAAGGAGAAGACUACGGGUUCGAGUCCCGUACGGAACG, at most 0.5.
Under GUUCCGUUGGCGUAAUGCUAACGCGUCUCCCUCCUAAGGAGAAGACUGCGGGUUUGAGUCCCGUACGGAACG stands 0.532; under GUUCCGUUGGCGUAAUGGUAACGGGACUCCCUCCUAAGGAGAAGAAUGCGGGUUCGACUCCCGUACGGAACG, at most 0.5.

For the origin of these results see the RNAGym collection of RNA variant scans (doi:10.1126/science.aae0568).
